Activity calls are given as the source filed them. The rule behind the calls is not given here.
What was measured:
MV4-11 [1] = assay: Induction of apoptosis in human MV4-11 cells assessed as late apoptotic cells at 20 nM after 48 hrs by Annexin V-FITC/propidium iodide staining-based flow cytometric analysis (reference value: 5.03%); type: functional
Raji = assay: Antiproliferative activity against human Raji cells after 72 hrs by MTT assay; type: functional, cell-based
In short: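 Log-phase cells were plated at 10000-15000 per well and exposed to serial concentrations after 24 h for 72 h. Read-out was MTT for 1-3 h, then 20% SDS overnight and absorbance at 570 nm. IC50 was calculated from growth versus untreated control, as mean ± SEM of at least three independent experiments.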

MM1.S [2] = assay: Antiproliferative activity against human MM1S cells after 72 hrs by MTT assay; type: functional, cell-based
Histone deacetylase 4 = Histone deacetylase 4 (Homo sapiens, UniProt P56524); assay: Inhibition of recombinant full length human HDAC4 expressed in baculovirus infected sf9 cells using Ac-peptide-AMC as substrate preincubated for 15 mins followed by substrate addition and measured after 1 hr by fluorescence assay
Histone deacetylase 4, sequence (P56524 whole entry): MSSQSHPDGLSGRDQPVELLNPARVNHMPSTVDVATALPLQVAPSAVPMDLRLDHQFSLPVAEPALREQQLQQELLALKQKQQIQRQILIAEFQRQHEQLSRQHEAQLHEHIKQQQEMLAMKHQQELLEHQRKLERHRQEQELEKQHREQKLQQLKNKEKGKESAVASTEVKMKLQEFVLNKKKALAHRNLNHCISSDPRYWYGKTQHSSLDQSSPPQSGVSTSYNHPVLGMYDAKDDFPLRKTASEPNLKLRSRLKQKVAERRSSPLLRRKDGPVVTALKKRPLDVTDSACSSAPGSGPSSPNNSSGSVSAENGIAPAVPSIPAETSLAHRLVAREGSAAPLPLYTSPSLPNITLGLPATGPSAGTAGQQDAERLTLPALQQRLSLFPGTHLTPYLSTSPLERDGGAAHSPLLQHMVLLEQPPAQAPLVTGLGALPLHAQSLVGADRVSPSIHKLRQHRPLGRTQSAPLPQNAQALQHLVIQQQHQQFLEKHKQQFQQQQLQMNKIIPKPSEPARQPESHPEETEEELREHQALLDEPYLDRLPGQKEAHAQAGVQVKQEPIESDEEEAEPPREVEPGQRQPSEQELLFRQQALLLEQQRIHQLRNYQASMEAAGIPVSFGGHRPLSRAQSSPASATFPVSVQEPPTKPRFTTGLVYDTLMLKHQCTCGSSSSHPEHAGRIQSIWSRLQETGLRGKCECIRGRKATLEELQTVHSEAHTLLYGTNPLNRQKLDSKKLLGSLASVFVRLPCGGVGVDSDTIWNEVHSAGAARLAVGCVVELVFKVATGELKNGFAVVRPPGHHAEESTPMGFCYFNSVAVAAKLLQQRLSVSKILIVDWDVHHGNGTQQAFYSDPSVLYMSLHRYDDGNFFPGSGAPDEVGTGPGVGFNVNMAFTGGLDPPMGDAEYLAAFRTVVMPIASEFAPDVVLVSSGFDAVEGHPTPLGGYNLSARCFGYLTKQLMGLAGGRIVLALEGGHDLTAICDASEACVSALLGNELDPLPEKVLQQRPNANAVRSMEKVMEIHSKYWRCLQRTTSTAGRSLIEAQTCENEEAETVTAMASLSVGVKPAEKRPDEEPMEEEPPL

MV4-11 [3] = assay: Antiproliferative activity against human MV4-11 cells after 72 hrs by MTT assay; type: functional, cell-based; conditions: MV4-11, 72 h
[4] = target: PI3-kinase p110-alpha/p85-alpha (Homo sapiens) (UniProt P27986+P42336); assay: Inhibition of recombinant human full length N-terminal His-tagged/untagged p110alpha/p85alpha expressed in baculovirus expression system at 1000 nM using PIP2 as substrate after 1 hr by Kinase-Glo reagent-based assay relative to control
In short: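 PI3Kα (p110α/p85α) incubated with PIP2 substrate and ATP in kinase buffer for 1 h at room temperature. Kinase-Glo reagent was then added for 15 min before luminescence read-out. Inhibition rate at 100 or 1000 nM is the mean of at least two experiments.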

MV4-11 [5] = assay: Cell cycle arrest in human MV4-11 cells assessed as accumulation at G2/M phase at 1.25 nM after 24 hrs by propidium iodide/RNase staining-based FACS analysis (reference value: 18.79%); type: functional
MV4-11 [6] = assay: Cell cycle arrest in human MV4-11 cells assessed as accumulation at G2/M phase at 2.5 nM after 24 hrs by propidium iodide/RNase staining-based FACS analysis (reference value: 18.79%); type: functional
MV4-11 [7] = assay: Cell cycle arrest in human MV4-11 cells assessed as accumulation at S phase at 5 nM after 24 hrs by propidium iodide/RNase staining-based FACS analysis (reference value: 36.42%); type: functional
MV4-11 [8] = assay: Cell cycle arrest in human MV4-11 cells assessed as accumulation at S phase at 10 nM after 24 hrs by propidium iodide/RNase staining-based FACS analysis (reference value: 36.42%); type: functional
MM1.S [9] = assay: Cell cycle arrest in human MM1S cells assessed as accumulation at G2/M phase at 5 nM after 24 hrs by propidium iodide/RNase staining-based FACS analysis (reference value: 26.29%); type: functional
MM1.S [10] = assay: Cell cycle arrest in human MM1S cells assessed as accumulation at S phase at 5 nM after 24 hrs by propidium iodide/RNase staining-based FACS analysis (reference value: 24.49%); type: functional
MM1.S [11] = assay: Cell cycle arrest in human MM1S cells assessed as accumulation at G0/G1 phase at 10 nM after 24 hrs by propidium iodide/RNase staining-based FACS analysis (reference value: 49.22%); type: functional
MV4-11 [12] = assay: Induction of apoptosis in human MV4-11 cells assessed as late apoptotic cells at 10 nM after 48 hrs by Annexin V-FITC/propidium iodide staining-based flow cytometric analysis (reference value: 5.03%); type: functional
MV4-11 [13] = assay: Induction of apoptosis in human MV4-11 cells assessed as necrotic cells at 10 nM after 48 hrs by Annexin V-FITC/propidium iodide staining-based flow cytometric analysis (reference value: 0.17%); type: functional
MV4-11 [14] = assay: Induction of apoptosis in human MV4-11 cells assessed as viable cells at 10 nM after 48 hrs by Annexin V-FITC/propidium iodide staining-based flow cytometric analysis (reference value: 84.1%); type: functional; conditions: MV4-11, 48 h, read-out: Activity
MV4-11 [15] = assay: Induction of apoptosis in human MV4-11 cells assessed as early apoptotic cells at 20 nM after 48 hrs by Annexin V-FITC/propidium iodide staining-based flow cytometric analysis (reference value: 10.7%); type: functional
MV4-11 [16] = assay: Induction of apoptosis in human MV4-11 cells assessed as early apoptotic cells at 40 nM after 48 hrs by Annexin V-FITC/propidium iodide staining-based flow cytometric analysis (reference value: 10.7%); type: functional
MV4-11 [17] = assay: Induction of apoptosis in human MV4-11 cells assessed as late apoptotic cells at 80 nM after 48 hrs by Annexin V-FITC/propidium iodide staining-based flow cytometric analysis (reference value: 5.03%); type: functional
MV4-11 [18] = assay: Induction of apoptosis in human MV4-11 cells assessed as viable cells at 80 nM after 48 hrs by Annexin V-FITC/propidium iodide staining-based flow cytometric analysis (reference value: 84.1%); type: functional; conditions: MV4-11, 48 h, read-out: Activity
MV4-11 [19] = assay: Induction of apoptosis in human MV4-11 cells assessed as late apoptotic cells at 320 nM after 48 hrs by Annexin V-FITC/propidium iodide staining-based flow cytometric analysis (reference value: 5.03%); type: functional
MV4-11 [20] = assay: Induction of apoptosis in human MV4-11 cells assessed as necrotic cells at 320 nM after 48 hrs by Annexin V-FITC/propidium iodide staining-based flow cytometric analysis (reference value: 0.17%); type: functional
MM1.S [21] = assay: Induction of apoptosis in human MM1S cells assessed as viable cells at 40 nM after 48 hrs by Annexin V-FITC/propidium iodide staining-based flow cytometric analysis (reference value: 98.9%); type: functional; conditions: read-out: Activity
MM1.S [22] = assay: Induction of apoptosis in human MM1S cells assessed as late apoptotic cells at 160 nM after 48 hrs by Annexin V-FITC/propidium iodide staining-based flow cytometric analysis (reference value: 0.42%); type: functional
MM1.S [23] = assay: Induction of apoptosis in human MM1S cells assessed as necrotic cells at 160 nM after 48 hrs by Annexin V-FITC/propidium iodide staining-based flow cytometric analysis (reference value: 0.32%); type: functional
MM1.S [24] = assay: Induction of apoptosis in human MM1S cells assessed as early apoptotic cells at 320 nM after 48 hrs by Annexin V-FITC/propidium iodide staining-based flow cytometric analysis (reference value: 0.38%); type: functional
[25] = target: Serine/threonine-protein kinase mTOR (Homo sapiens, UniProt P42345); assay: Inhibition of mTOR in human MV4-11 cells assessed as decrease in 4EBP1 phosphorylation at ser 65 residues at 0.01 to 10 uM after 24 hrs by Western blot analysis; type: cell-based
In short: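 Treatment of MV4-11 cells lasted 24 h at 0.01, 0.1, 1 and 10 μM. Lysis in RIPA buffer and BCA quantitation, then 30 μg protein by SDS-PAGE, PVDF transfer, 5% milk block, primary antibody overnight at 4 °C, HRP secondary 1 h and ECL detection. p-p70S6K (T389), p-4EBP1 (S65), p-Akt (S473) and p-ERK were probed.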

C[C@@H]1CN(C(=O)Nc2ccc(-c3nc(N4CCOCC4)c4cnn(CCCCCCC(=O)NO)c4n3)cc2)CCO1
Activity (MV4-11 [1]): 38.4% | IC50 (Raji): 1.9 nM | IC50 (MM1.S [2]): 7.3 nM | IC50 (Histone deacetylase 4): > 1000 nM | IC50 (MV4-11 [3]): 4.05 nM | inhibition [4]: 57.3% | Activity (MV4-11 [5]): 18.99% | Activity (MV4-11 [6]): 18.2% | Activity (MV4-11 [7]): 21.32% | Activity (MV4-11 [8]): 23.42% | Activity (MM1.S [9]): 24.4% | Activity (MM1.S [10]): 17.65% | Activity (MM1.S [11]): 66.96% | Activity (MV4-11 [12]): 9.91% | Activity (MV4-11 [13]): 0.14% | viability at 0.01 µM (MV4-11 [14]): 75.2% | Activity (MV4-11 [15]): 38.2% | Activity (MV4-11 [16]): 37.4% | Activity (MV4-11 [17]): 56.5% | viability at 0.08 µM (MV4-11 [18]): 4.09% | Activity (MV4-11 [19]): 68.3% | Activity (MV4-11 [20]): 1.62% | viability at 0.04 µM (MM1.S [21]): 70.1% | Activity (MM1.S [22]): 63.3% | Activity (MM1.S [23]): 3.39% | Activity (MM1.S [24]): 32.2% | inhibition [25]: Active

Reference: ChEMBL document CHEMBL4411315, “Discovery of Novel Dual Histone Deacetylase and Mammalian Target of Rapamycin Target Inhibitors as a Promising Strategy for Cancer Therapy” (J Med Chem, 2019)
